These results are taken from ChEMBL document CHEMBL1153041, “Design, synthesis and biological evaluation of 2H-benzo[b][1,4] oxazine derivatives as hypoxia targeted compounds for cancer therapeutics” (Bioorg Med Chem Lett, 2009).

Broadly, the IC50 is the concentration that gives 50% inhibition.

For test [1], the system named is HepG2. The test can be described thus: Cytotoxicity against human HepG2 cells in hypoxic condition after 48 hrs by MTT assay. It counts as functional, cell-based. The method in brief: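 HepG2 cells (passage 2, RPMI 1640 + 10% FBS) given drug or 0.1% DMSO vehicle in log phase. 22 h normoxia, then 2 h hypoxia (1% O2, 5% CO2, 94% N2, 37 °C) in a glove chamber checked by methylene blue indicator, then 24 h reoxygenation. MTT read at 48 h; parallel normoxic duplicate plate.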
(Tetrazolium dyes change colour on reduction, which living cells bring about.)

For test [2], the system named is HepG2. Description: Cytotoxicity against human HepG2 cells in normoxic condition after 48 hrs by MTT assay. In kind it is functional, cell-based. In outline: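 HepG2 cells (passage 2 from frozen stock) in RPMI 1640 with 10% FBS, dosed during log-phase growth with drug or vehicle (0.1% DMSO). Normoxic incubation at 37 °C, 5% CO2 for 48 h, then MTT read-out. Duplicate plates split from the same stock cells.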

Test [3] relates to HepG2. Description: Cytotoxicity against human HepG2 cells assessed as cell survival under hypoxic condition at 10 uM after 24 hrs by clonogenic assay. It counts as functional. As to conditions: HepG2, 24 h, read-out: Survival. The method in brief:
(§1)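 HepG2 in RPMI 1640 + 10% FBS, 3.5 × 10^3 cells/well, grown 24 h at 37 °C normoxic, then exposed to vehicle (0.1% DMSO) or drug. Hypoxia 1% O2/5% CO2/94% N2 at 37 °C for 5 h in glove chamber, then reoxygenated (5% CO2, 37 °C) for the rest of 10 days. Acetic acid fixation, crystal violet stain. Colonies >50 μm counted in three random 1-mm grids, expressed relative to controls; Mann–Whitney test.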

Test [4] deals with HepG2. The test can be described thus: Cytotoxicity against human HepG2 cells assessed as cell survival under normoxic condition at 25 uM after 24 hrs by clonogenic assay relative to control. It counts as functional. As to conditions: HepG2, 24 h, read-out: Survival. In outline: (§2)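 HepG2 in RPMI 1640 + 10% FBS, 3.5 × 10^3 cells/well, allowed 24 h growth at 37 °C. Vehicle (0.1% DMSO) or drug then applied, with 10 days incubation under normoxia (5% CO2, 37 °C). Fixed in 10% acetic acid, stained with crystal violet. Colonies >50 μm were counted visually in three random 1-mm × 1-mm grids, relative to controls; Mann–Whitney test.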

In test [5] the test system is HepG2. The test can be described thus: Cytotoxicity against human HepG2 cells assessed as cell survival under hypoxic condition at 400 uM after 24 hrs by clonogenic assay relative to control. It counts as functional, cell-based. As to conditions: in the assay text read “normoxic” for “hypoxic”.
Test [6] has as its system HepG2. The test can be described thus: Cytotoxicity against human HepG2 cells assessed as cell survival under normoxic condition assessed as cell survival at 100 uM after 24 hrs by clonogenic assay relative to control. To be noted: HepG2, 24 h, read-out: Survival. In kind it is functional. The method in brief: as §2
Test [7] deals with HepG2. The test can be described thus: Down regulation of hypoxia inducible VEGF gene expression in human HepG2 cells at 20 uM by RT-PCR. It counts as functional, cell-based. The method in brief:
(§3)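 Total RNA extracted with TRIzol, then quantitative RT-PCR: 50 °C 2 min, 95 °C 10 min, 40 cycles of 95 °C 15 s / 60 °C 1 min, with melting curves. Ct normalized to GAPDH; treated-minus-control ΔCt converted by 2^ to relative expression.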

The test system of test [8] is HepG2. Description: Cytotoxicity against human HepG2 cells assessed as assessed as cell survival under hypoxic condition at 50 uM after 24 hrs by clonogenic assay. It counts as functional. As to conditions: HepG2, 24 h, read-out: Survival. The method in brief:
as §1

Test [9] relates to HepG2. Description: Down regulation of hypoxia inducible P21 gene expression in human HepG2 cells at 20 uM by RT-PCR. It counts as functional, cell-based. The method in brief:
as §3

Test [10] relates to HepG2. Description: Down regulation of hypoxia inducible HIF1alpha gene expression in human HepG2 cells at 20 uM by RT-PCR. It counts as functional, cell-based. The method in brief: as §3
Test [11] deals with HepG2. The test can be described thus: Cytotoxicity against human HepG2 cells assessed as cell survival under hypoxic condition at 100 uM after 24 hrs by clonogenic assay relative to control. It counts as functional. As to conditions: HepG2, 24 h, read-out: Survival. The method in brief: as §1
Test [12] relates to HepG2. The test can be described thus: Cytotoxicity against human HepG2 cells assessed as cell survival under hypoxic condition at 25 uM after 24 hrs by clonogenic assay relative to control. It counts as functional. To be noted: HepG2, 24 h, read-out: Survival. The method in brief: as §1
For test [13], the system named is HepG2. Description: Cytotoxicity against human HepG2 cells assessed as cell survival under normoxic condition at 50 uM after 24 hrs by clonogenic assay relative to control. In kind it is functional. As to conditions: HepG2, 24 h, read-out: Survival. In outline:
as §2

The test system of test [14] is HepG2. The test can be described thus: Cytotoxicity against human HepG2 cells assessed as cell survival under normoxic condition at 10 uM […] by clonogenic assay relative to control. It counts as functional. As to conditions: read-out: Survival. The method in brief: as §2
Where [15] appears, read: Homo sapiens, HepG2, 48 h, read-out: IC50.

The structures appear in SMILES notation. Calls of active or inactive are those of the source. No cut-off for these calls is given here.

For the compound `Cc1ccc2c(c1)N=C(c1ccc(F)cc1)CO2`, the IC50 result in test [1] (hepg2) and in test [2] (hepg2) was “Not Active” in each case.
For the compound `Clc1ccc(C2=Nc3ccc(Cl)cc3OC2)cc1`, the figures for the IC50 in [1] (setting [15]) and in [2] (setting [15]) were 28 µM and 88 µM, respectively.
For `Cc1ccc(C2=Nc3cc(F)ccc3OC2)cc1`, the half-maximal inhibitory concentration (IC50) is 100 µM in test [1] (setting [15]) and “Not Active” in test [2] (hepg2).
With `c1ccc(C2=Nc3ccccc3OC2)cc1`, the 50% inhibitory concentration (IC50) in [1] (setting [15]) was 10 µM; in test [2] (setting [15]), 87 µM. Moreover, the viability at 10 µM in [3] is -71%.
As for `Clc1ccc2c(c1)N=C(c1ccccc1)CO2`, the IC50 was 30 µM in test [1] (setting [15]) and 78 µM in test [2] (setting [15]).
Regarding `Cc1ccc(C2=Nc3ccc(Cl)cc3OC2)cc1`, the results for the IC50 in test [1] (setting [15]) and in test [2] (hepg2) were 10 µM and “Not Active”, respectively.
Turning to `Cc1ccc2c(c1)N=C(c1ccc(Cl)cc1)CO2`, the viability at 25 µM is 5% in [4] and -31% in test [12]. Further, the Activity entry in test [5] is “Not toxic”. For the same compound, the viability at 100 µM in test [6] is 10%; in test [11], -90%. Besides, the outcome in test [7], in [9] and in [10] was Active. Moreover, the viability at 50 µM in test [8] is -65%; in [13], 3%. Besides, the IC50 in [1] (setting [15]) turned out to be 87 µM.
Turning to `O=[N+]([O-])c1ccc2c(c1)N=C(c1ccc(Cl)cc1)CO2`, the viability at 10 µM was 10% in test [14] and -28% in test [3]. The figures for the viability at 50 µM in test [8] and in [13] were -83% and -11%, respectively. The IC50 in test [1] (setting [15]) came to 20 µM; in [2] (setting [15]) it was 78 µM.
